# Sampled rows, rich in hits. Any-hit rate of the full collection: about 2.5%.
# PGE2 EP2 inh: EP2 receptor (human) inhibition; C6 glioma cells expressing human EP2, cAMP TR-FRET; cells stimulated with saturating PGE2; inhibition, % at 25 µM; 0.52% of 260,000 active; AID 1422;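 active = percent inhibition above 40 after rounding to a whole number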;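 also: rat C6 glioma host cells with rolipram phosphodiesterase inhibitor present; the protocol text gives 20 µM as final concentration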
# Target sequence (P43116 whole entry, looked up): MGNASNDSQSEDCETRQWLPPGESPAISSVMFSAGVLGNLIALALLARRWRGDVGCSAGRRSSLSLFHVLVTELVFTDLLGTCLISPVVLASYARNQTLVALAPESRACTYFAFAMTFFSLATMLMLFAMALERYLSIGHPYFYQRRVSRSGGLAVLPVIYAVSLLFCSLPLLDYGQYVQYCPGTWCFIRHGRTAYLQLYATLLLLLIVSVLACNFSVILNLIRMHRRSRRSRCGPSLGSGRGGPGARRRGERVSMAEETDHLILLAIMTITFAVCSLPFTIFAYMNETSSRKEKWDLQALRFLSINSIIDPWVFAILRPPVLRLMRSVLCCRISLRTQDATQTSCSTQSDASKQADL
# HKDC1 inhibitor: blocks human hexokinase HKDC1 activity. recombinant HKDC1, G6PDH/diaphorase resazurin coupled fluorescence. Q2TB90. 0.16% of 340,000 active. inhibition, % at 20 µM;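 active = inhibition above about 35% when tested at 20 µM, limit read from the data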;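 also: plate controls were DMSO wells with enzyme for no effect and DMSO wells lacking enzyme for full effect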
#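 Assay system: in-house recombinant HK5 (HKDC1) enzyme. Input: HKDC1 at 5 µg/mL. Medium: Tris pH 8.0 buffer with MgCl2, Tween-20, BSA, BME. Dosing: single 20 µM dose. Schedule: 90 min reaction incubation at room temperature, dark. Signal: resazurin-to-resorufin fluorescence via G6PDH and diaphorase coupling, 525/613 nm. Controls: DMSO-enzyme wells negative, buffer-substituted wells positive.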
# EP2 mod: modulators of human EP2 prostaglandin E2 receptor | EP2-expressing cells, cAMP HTRF FRET, PGE2 co-stimulation | induction, % at 25 µM | 0.83% of 260,000 active | AID 940 | P43116;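 active = compounds whose cAMP rise, as percent of the full-agonist control response, exceeds 60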;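 also: rat C6 glioma line stably carrying human EP2 under a CMV promoter; the protocol text gives 20 µM as final concentration; 100% = response of wells given 1 µM PGE2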
# PHOSPHO1 block: blocks human PHOSPHO1 phosphatase activity. inhibition, % at 13.3 µM. Q8TCT1. 1.1% of 290,000 active. AID 1565. recombinant PHOSPHO1, absorbance phosphatase assay; in the data active = inhibition above about 60%
# Target sequence (Q8TCT1 whole entry, looked up): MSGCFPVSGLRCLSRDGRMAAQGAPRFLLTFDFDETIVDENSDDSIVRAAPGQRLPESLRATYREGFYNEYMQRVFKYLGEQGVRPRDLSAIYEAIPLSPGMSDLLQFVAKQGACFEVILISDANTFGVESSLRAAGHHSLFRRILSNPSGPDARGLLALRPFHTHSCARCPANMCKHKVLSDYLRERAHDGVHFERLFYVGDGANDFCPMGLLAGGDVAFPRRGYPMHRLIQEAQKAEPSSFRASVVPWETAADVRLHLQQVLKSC
# Tb hexokinase: T. brucei hexokinase 1 inhibition | recombinant TbHK1, G6PDH-coupled NADH A340 | inhibition, % at 10 µM | 0.11% of 220,000 active;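 active = inhibition of 50% or more in the single-dose primary screen; inactive = inhibition below 50%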
# PfGluPho inh: PfG6PD (Plasmodium falciparum) enzyme inhibition; PfGluPho enzyme, NADPH resazurin-diaphorase fluorescence; inhibition, % at 20 µM; 0.78% of 350,000 active; AID 504690;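 active = inhibition reaching at least a set limit at 20 µM in the primary screen, cut at about 59% in these data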;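 also: 0% = DMSO wells with substrate and 100% = DMSO wells lacking glucose-6-phosphate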
# Starred values were filed as active, the others as inactive; . = not tested or not shown; ! = repeats disagree.
SMILES,PGE2 EP2 inh,HKDC1 inhibitor,EP2 mod,PHOSPHO1 block,Tb hexokinase,PfGluPho inh
CCOC(=O)CSC1=C(C#N)C(=O)NC(c2ccc(OC)c(OC)c2)S1 (stereo not drawn),29.7,5.5,-29.5,98.0*,-68.2,10.2
COc1ccc(CNC(=O)CN2C(=O)[C@H]3CCCN3C(=O)c3ccccc32)cc1,3.3,.,-71.4,.,.,.
Cc1cc(C)c2nc3s/c(=C/c4ccccc4)c(=O)n3c2c1,31.2,.,-19.0,92.7*,16.3,.
Clc1ccccc1-c1nnc2sc(C3COc4ccccc4O3)nn12 (stereo not drawn),10.8,2.9,-4.4,80.2*,8.2,-7.8
CC(=O)N1CCN(C(=S)c2ccc(-c3ccc(Cl)cc3)o2)CC1,10.1,-6.2,-12.5,73.5*,-20.1,62.0*
CC(C)c1nc(SCC(=O)N2CCOCC2)c2ccccc2n1,9.6,.,23.1,.,.,.
C#CC1(OC(C)=O)C(C)CN(C)CC1C (stereo not drawn),7.0,.,-11.7,.,.,.
Cc1nnsc1C(=O)N1CCC(n2nnc(-c3ccc(F)cc3)n2)CC1,.,.,-55.4,.,.,.
CCc1nc(N2CCCC2)ncc1C(=O)N(C)Cc1cc(=O)[nH]c2ccccc12,4.3,.,9.3,.,.,.
O=C(C1CCCC1)N1CCC[C@@H]1Cn1nc(-c2cccs2)ccc1=O,10.1,.,-6.3,.,.,.
Cc1onc(-c2ccccc2)c1C(=O)N/N=C(\N)COc1ccc(Cl)cc1,5.1,-23.2,11.0,10.7,2.2,-23.1
Cc1ccc2nc(C)cc(C(=O)OCC(=O)Nc3cccnc3Cl)c2c1,10.9,3.0,-34.2,60.9*,-6.0,-4.3
CCc1ccccc1-n1c(-c2ccncc2)n[nH]c1=S,5.1,-10.2,-1.1,90.0*,1.8,31.8
COc1ccc(C(=O)NC2CCCCCCC2)cc1OC,.,-4.9,.,.,.,3.2
Cc1ccc(-c2nnc(CSc3nnc4c5c6c(sc5nc(C)n34)CCCC6)o2)cc1,8.3,.,13.7,.,.,.
COc1ccc(-c2nc3cnccn3c2NCc2ccc3c(c2)OCO3)c(OC)c1,3.6,.,-25.1,.,.,.
COc1ccc(/C=C2/CCC(CN3CCOCC3)C2=O)cc1 (stereo not drawn),.,15.3,.,.,.,75.5*
CCn1c(SCC(=O)NC2CCCCC2)nc2c1c(=O)n(C)c(=O)n2C,14.5,.,17.9,.,.,.
Cc1ccc(C(=O)NNC(=S)Nc2cccc3ccccc23)s1,13.0,5.2,4.8,86.0*,-10.0,7.9
Cc1ccc(NC(=S)NNC(=O)c2cccc([N+](=O)[O-])c2)cc1Cl,12.1,-9.7,-29.2,74.5*,-30.6,-3.0
Cc1cc(=S)[nH]c2c(C)cccc12,16.2,-2.3,4.0,97.5*,-17.5,41.7
CSc1nc2c(c(=O)[nH]1)C(c1ccccc1)C1=C(CC(C)(C)CC1=O)N2 (stereo not drawn),3.0,-13.8,44.4,8.2,-4.0,8.6
COc1ccccc1C1(O)CCN(CC(O)c2ccc3ccccc3c2)CC1 (stereo not drawn),8.8,.,-84.4,.,.,.
N#C/C(=C\NC(=S)c1ccncc1)c1nc2ccccc2s1,52.5*,.,-0.4,.,.,.
CC(=O)OC(C)C1C2=C(C(=O)CC1(C)O)C(=O)c1c(ccc(-c3ccc4c(c3O)C(=O)C3=C(C4=O)C(C(C)OC(C)=O)C(C)(O)CC3=O)c1O)C2=O (stereo not drawn),.,27.3,.,.,.,61.2*
SMILES,PGE2 EP2 inh,HKDC1 inhibitor,EP2 mod,PHOSPHO1 block,Tb hexokinase,PfGluPho inh
Cc1cccc2cc(CN(Cc3ccco3)C(=S)NCc3ccco3)c(=O)[nH]c12,15.9,.,10.1,.,.,.
COc1cccc(NC(=O)C2CCN(C(=O)NC3CCCCC3)CC2)c1,.,-4.9,.,62.9*,.,-1.8
Oc1ccccc1-c1cc(-c2ccco2)[nH]n1,5.4,-1.6,-41.7,73.1*,-3.3,25.6
O=C1N(c2ccccc2)C2CS(=O)(=O)CC2N1c1ccc(Br)cc1 (stereo not drawn),10.4,-6.4,-6.2,7.1,5.2,-7.5
Oc1ccc(-c2cn3c(n2)SCC3)cc1,12.1,-10.4,23.7,97.9*,-4.5,-11.7
CCOC(=O)C1=C(C)NC(=S)N(C(C)=O)C1c1ccccc1 (stereo not drawn),.,-3.6,64.8*,-1.1,-23.9,1.6
CCOC(=O)c1ccc(-n2c(=S)sc3c(=O)[nH]c(C)nc32)cc1,6.5,-12.1,24.6,40.8,-23.6,66.0*
c1ccc(B2OC[C@@H]3OB(c4ccccc4)O[C@H]([C@@H]4COB(c5ccccc5)O4)[C@H]3O2)cc1,40.7*,.,12.7,.,.,.
CC(C)C(=O)N1CCN(c2ccc(N)cc2)CC1,7.9,.,-10.1,.,.,.
CCOC(=O)c1c(-c2ccc(OC)c(OC)c2)csc1NC(=O)CC,9.4,.,4.2,.,.,.
O=C(NNC(=S)NC(=O)c1ccccc1[N+](=O)[O-])c1ccccc1Cl,2.5,-5.0,25.7,-9.8,17.3,-10.7
CC[N+]1(CC)CC2=C(Cl)C=CCC2C1 (stereo not drawn),8.0,.,17.2,.,.,.
Cc1ccc(/C=N/NC(=O)NC2CCCCC2)o1,13.3,1.5,2.0,52.7,1.1,-2.6
N#CC(c1nc2ccccc2nc1N1CCCCC1)S(=O)(=O)c1ccc(Cl)cc1 (stereo not drawn),.,.,.,-41.5,.,.
CCOC(=O)/C(C#N)=C/c1ccc(OC)c(OC)c1,5.2,-0.2,2.0,-3.7,-31.4,3.1
CCN(CC)C(=O)CN1CCC(c2ccccc2F)CC1,.,.,-12.9,.,.,.
COc1ccccc1NC(=O)c1sc(NC(=O)COc2ccccc2)c(C#N)c1C,12.6,.,65.6*,.,.,.
CC(C)N1CC23C=CC(O2)C(C(=O)NC2(c4cccc(F)c4)CCCC2)C3C1=O (stereo not drawn),5.7,.,-19.4,.,.,.
COc1ccc(-c2nc(=S)[nH][nH]2)cc1,8.2,-7.5,12.4,96.2*,1.1,29.2
O=C(Cn1nc(C(F)F)cc1C(F)F)NNC(=S)Nc1ccc(Cl)cc1,4.1,-14.3,-3.8,99.7*,-0.6,-13.0
COc1ccc(-c2cc(C#N)on2)c(OC)c1,7.3,.,-88.3,.,.,.
COc1ccc(Cl)cc1N(CC(=O)Nc1ccc2c(c1)OCO2)S(C)(=O)=O,11.3,-2.6,-21.0,69.2*,1.9,10.6
CCCCN1CNC(=S)N(c2cc(C)ccc2C)C1,4.2,3.6,6.0,61.3*,-4.0,-11.4
CCOC(=O)c1c(C)nc2c3ccccc3ccn12,8.4,0.1,4.5,-17.2,2.0,29.1
Oc1cc2c(cc1C(c1ccc(Cl)c(Cl)c1)N1CCCC1)OCO2 (stereo not drawn),5.7,20.3,29.4,29.2,1.1,62.0*
COc1ccc(Br)cc1C1NC(=O)NC(C)=C1C(=O)N(C)C (stereo not drawn),6.4,-1.3,6.1,9.1,-1.9,-14.1
O=c1[nH]c(=S)[nH]c(-c2ccccc2)c1Cc1c(O)ccc2ccccc12,46.3*,.,4.2,.,.,.
